ChEMBL document CHEMBL1240360, “TMC278, a next-generation nonnucleoside reverse transcriptase inhibitor (NNRTI), active against wild-type and NNRTI-resistant HIV-1” (Antimicrob Agents Chemother, 2010)

How the values were obtained:
[1] = test system: Human immunodeficiency virus 1; test: Antiviral activity against Human immunodeficiency virus 1 group M subtype G assessed as days to viral replication breakthrough at 40 nM by cell based assay; assay type: functional
[2] = test system: Human immunodeficiency virus 1; test: Antiviral activity against Human immunodeficiency virus 1 subtype E isolate 93TH073 infected in human PBMC cells by cell based assay; conditions: Human immunodeficiency virus 1, subtype E 93TH073, PBMC
[3] = test system: Human immunodeficiency virus 1; test: Antiviral activity against Human immunodeficiency virus 1 group M subtype A1 assessed as days to viral replication breakthrough at 200 nM by cell based assay; assay type: functional
[4] = test system: Human immunodeficiency virus 1; test: Antiviral activity against Human immunodeficiency virus 1 group M subtype AG assessed as days f for viral replication at 200 nM by cell based assay; assay type: functional
[5] = test system: Human immunodeficiency virus 1; test: Antiviral activity against Human immunodeficiency virus 1 subtype C isolate 92BR025 infected in human PBMC cells by cell based assay; conditions: Human immunodeficiency virus 1, subtype C isolate 92BR025, PBMC
[6] = test system: Human immunodeficiency virus 1; test: Antiviral activity against Human immunodeficiency virus 1 group M subtype C assessed as days to viral replication breakthrough at 10 nM by cell based assay; assay type: functional
[7] = test system: Human immunodeficiency virus 1; test: Antiviral activity against Human immunodeficiency virus 1 subtype F1 infected in human MT4 cells assessed as reduction in virus induced cytopathicity; assay type: functional, organism-based; conditions: Human immunodeficiency virus 1, subtype F1, MT4
How it was run: (§1)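 Recombinant viruses were made by recombining patient-derived HIV-1 RT-PR sequences into an RT-PR-deleted HXB2 proviral clone transfected into MT4 cells. Subtype was assigned from PR/RT sequence by Smith-Waterman alignment to HXB2. MT4 cells (1.5 × 10^5/ml) were infected at MOI 0.01 with serially diluted compound for 5 days at 37°C. Viability was read by MTT and EC50 derived.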

[8] = test system: Human immunodeficiency virus 1; test: Antiviral activity against Human immunodeficiency virus 1 group M subtype BG assessed as days to viral replication breakthrough at 10 nM by cell based assay; assay type: functional
[9] = test system: Human immunodeficiency virus 1; test: Antiviral activity against Human immunodeficiency virus 1 subtype G isolate RU132 infected in human PBMC cells by cell based assay; conditions: Human immunodeficiency virus 1, subtype G isolate RU132, PBMC
[10] = test system: Human immunodeficiency virus 1; test: Antiviral activity against Human immunodeficiency virus 1 subtype B isolate WEJO infected in human PBMC cells by cell based assay
[11] = test system: Human immunodeficiency virus 1; test: Antiviral activity against Human immunodeficiency virus 1 subtype E isolate 92TH006 infected in human PBMC cells by cell based assay; conditions: Human immunodeficiency virus 1, subtype E 92TH006, PBMC
[12] = test system: Human immunodeficiency virus 1; test: Antiviral activity against Human immunodeficiency virus 1 subtype BG infected in human MT4 cells assessed as reduction in virus induced cytopathicity; assay type: functional, organism-based; how it was run: as §1
[13] = test system: Human immunodeficiency virus 1; test: Antiviral activity against Human immunodeficiency virus 1 subtype G isolate G3 infected in human PBMC cells by cell based assay; conditions: Human immunodeficiency virus 1, subtype G isolate G3, PBMC
[14] = test system: Human immunodeficiency virus 1; test: Antiviral activity against Human immunodeficiency virus 1 group M subtype B assessed as days to viral replication breakthrough at 10 nM by cell based assay; assay type: functional
[15] = test system: Human immunodeficiency virus 1; test: Antiviral activity against Human immunodeficiency virus 1 group M subtype H assessed as days to viral replication breakthrough at 40 nM by cell based assay; assay type: functional
[16] = test system: Human immunodeficiency virus 1; test: Antiviral activity against Human immunodeficiency virus 1 group M subtype BG assessed as days to viral replication breakthrough at 200 nM by cell based assay; assay type: functional
[17] = test system: Human immunodeficiency virus 1; test: Antiviral activity against Human immunodeficiency virus 1 group M subtype AE assessed as days to viral replication breakthrough at 10 nM by cell based assay; assay type: functional
[18] = test system: Human immunodeficiency virus 1; test: Antiviral activity against Human immunodeficiency virus 1 subtype F isolate 93BR029 infected in human PBMC cells by cell based assay; conditions: Human immunodeficiency virus 1, subtype F isolate 93BR029, PBMC
[19] = test system: Human immunodeficiency virus 1; test: Antiviral activity against Human immunodeficiency virus 1 group M subtype H assessed as days to viral replication breakthrough at 10 nM by cell based assay; assay type: functional
[20] = test system: Human immunodeficiency virus 1; test: Antiviral activity against Human immunodeficiency virus 1 subtype G infected in human MT4 cells assessed as reduction in virus induced cytopathicity; assay type: functional, organism-based; how it was run: as §1
[21] = test system: Human immunodeficiency virus 1; test: Antiviral activity against Human immunodeficiency virus 1 subtype C infected in human MT4 cells assessed as reduction in virus induced cytopathicity; assay type: functional, organism-based; how it was run: as §1
[22] = test system: Human immunodeficiency virus 1; test: Antiviral activity against Human immunodeficiency virus 1 group M subtype AG assessed as days to viral replication breakthrough at 40 nM by cell based assay; assay type: functional
[23] = test system: Human immunodeficiency virus 1; test: Antiviral activity against Human immunodeficiency virus 1 subtype AG infected in human MT4 cells assessed as reduction in virus induced cytopathicity; assay type: functional, organism-based; how it was run: as §1
[24] = test system: Human immunodeficiency virus 1; test: Antiviral activity against Human immunodeficiency virus 1 group M subtype D assessed as days to viral replication breakthrough at 200 nM by cell based assay; assay type: functional
[25] = test system: Human immunodeficiency virus 1; test: Antiviral activity against Human immunodeficiency virus 1 group M subtype AE assessed as days to viral replication breakthrough at 200 nM by cell based assay; assay type: functional
[26] = test system: Human immunodeficiency virus 1; test: Antiviral activity against Human immunodeficiency virus 1 group M subtype A1 assessed as days to viral replication breakthrough at 10 nM by cell based assay; assay type: functional
[27] = test system: Human immunodeficiency virus 1; test: Antiviral activity against Human immunodeficiency virus 1 subtype A isolate 92RW020 infected in human PBMC cells by cell based assay; conditions: Human immunodeficiency virus 1, subtype A isolate 92RW020, PBMC
[28] = test system: Human immunodeficiency virus 1; test: Antiviral activity against Human immunodeficiency virus 1 subtype D isolate 92UG024 infected in human PBMC cells by cell based assay; conditions: Human immunodeficiency virus 1, subtype D 92UG024, PBMC
[29] = test system: Human immunodeficiency virus 1; test: Antiviral activity against Human immunodeficiency virus 1 subtype A1 infected in human MT4 cells assessed as reduction in virus induced cytopathicity; assay type: functional, organism-based; conditions: Human immunodeficiency virus 1, subtype A1, MT4; how it was run: as §1
[30] = test system: Human immunodeficiency virus 1; test: Antiviral activity against Human immunodeficiency virus 1 subtype F isolate 93BR019 infected in human PBMC cells by cell based assay; conditions: Human immunodeficiency virus 1, subtype F isolate 93BR019, PBMC
[31] = test system: Human immunodeficiency virus 1; test: Antiviral activity against Human immunodeficiency virus 1 group M subtype B assessed as days viral replication at 200 nM by cell based assay; assay type: functional
[32] = test system: Human immunodeficiency virus 1; test: Antiviral activity against Human immunodeficiency virus 1 group M subtype G assessed as days to viral replication breakthrough at 10 nM by cell based assay; assay type: functional
[33] = test system: Human immunodeficiency virus 1; test: Antiviral activity against Human immunodeficiency virus 1 group M subtype F1 assessed as days to viral replication breakthrough at 200 nM by cell based assay; assay type: functional

Cc1cc(/C=C/C#N)cc(C)c1Nc1ccnc(Nc2ccc(C#N)cc2)n1 [RILPIVIRINE]
Activity [1]: > 31 days | EC50 [2]: 0.07 nM | Activity [3]: > 31 days | Activity [4]: > 31 days | EC50 [5]: 0.33 nM | Activity [6]: > 31 days | EC50 [7]: 0.21 nM | Activity [8]: 10 days | EC50 [9]: 0.51 nM | EC50 [10]: 0.08 nM | EC50 [11]: 0.08 nM | EC50 [12]: 0.22 nM | EC50 [13]: 0.25 nM | Activity [14]: 7 days | Activity [15]: > 31 days | Activity [16]: > 31 days | Activity [17]: > 31 days | EC50 [18]: 0.19 nM | Activity [19]: > 31 days | EC50 [20]: 0.14 nM | EC50 [21]: 0.3 nM | Activity [22]: > 31 days | EC50 [23]: 0.13 nM | Activity [24]: > 31 days | Activity [25]: > 31 days | Activity [26]: 10 days | EC50 [27]: 0.07 nM | EC50 [28]: 0.38 nM | EC50 [29]: 0.44 nM | EC50 [30]: 0.95 nM | Activity [31]: > 31 days | Activity [32]: > 31 days | Activity [33]: > 31 days
